Assay results from the EternaBench riboswitch data.

Tested on: MS2 coat protein
Assay: apparent Kd, MS2 coat protein; higher = weaker binding; RNA-MaP array; FMN 200 µM where present
Procedure, shortened: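 Green signal from SNAP-549-labelled MS2 coat protein was normalised to red-channel RNA signal and to the median Fmax of control clusters. The protein was titrated from 0.7 or 1.5 nM, doubling to 3 µM, without and then with constant ligand, over designs transcribed by stalled E. coli RNA polymerase on Illumina sequencing-chip clusters, in 100 mM Tris-HCl pH 7.5, 80 mM KCl, 4 mM MgCl2, BSA, DTT, yeast tRNA and Tween-20. The apparent Kd is the median of filtered per-cluster binding-curve fits.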

[1] = designed as: ON switch for flavin mononucleotide, no ligand
[2] = ligand present: flavin mononucleotide, designed as: ON switch for flavin mononucleotide
[3] = designed as: OFF switch for flavin mononucleotide, no ligand
[4] = ligand present: flavin mononucleotide, designed as: OFF switch for flavin mononucleotide

| Sequence | apparent Kd [1] [nM] | apparent Kd [2] [nM] | apparent Kd [3] [nM] | apparent Kd [4] [nM] |
| --- | --- | --- | --- | --- |
| GCAAAGCCUGACAUGAGGAUCACCCAUGUUAGAUUGUUAUGUCAGGAUAUUGUCUAGACCCUAGACAAGAAGGGAUGCUUUGCA | 472 | 29.1 | – | – |
| UUUUAACAUGAGGAUCACCCAUGUGAGGAUAUCGAAAUUUAUAUUAAUAUUUAUAUAACGAGAAGGCACAUUUU | – | – | 68.4 | 90.1 |
| GCGUAUUAGGUGUAGCUAGACAUUCAAGAAGGGUGAAGAACAUGAGGAUCACCCAUGUAGUUGGUACAGGAUAUUGAUUUACGC | 897 | 176 | – | – |
| ACGGCAAUCGAAGGAUAUGGUUACAUGAGGAUCACCCAUGUCUAGGGUCUAAUUAGGUAUAACUACCAGAAGGUCGAAGGCCUA | – | – | 67.6 | 72.5 |
| AACGUGGCAAAGGAUAUCCACACGGCAAAGCCGGGAGAAGGUUGCACAUGAGGAUCACCCAUGUGAACCAAACA | – | – | 14.9 | 17.8 |
| UUCAGCUCGUGAGGAUAUACAUGUGCUGGAAACAGCACUAAAGAUUUCACAUGAGGAUCACCCAUGUAGAAGGCACGAGCUGAG | – | – | 16.2 | 39.4 |
| AUAAGUCGAGGAUAUACAAAAUGCUAGCGAAAGCUAGCAUAACAUGAGGAUCACCCAUGUAGAAGGCGACAAUA | – | – | 24.5 | 26.1 |
| GUGCAUGUGCGAACUAACCCACAUGAGGAUCACCCAUGUAGGAGAAGGGUCCGGAGGUGCCGUGGACAGGAUAUCCUACGCCUU | – | – | 17.5 | 33.2 |
| CAAUUGGCACAGAAGGGUGACAUGAGGAUCACCCAUGUAGCGUGGUACUCAGGAGGAACCACGCCACAGGAUAUGUGCGGGCAC | 30.3 | 38.8 | – | – |
| AAUAUGUUGCAGAAGGCUAUAUUGUUGUAGUACCUCAUGACAUGAGGAUCACCCAUGUUUUUGUUGGAGGAUAUGCAAUAUAUU | – | – | 7.32 | 7.07 |
| UUCAGCUCGUGAGGAUAUACAUGUGCUGGAAACAGCACUAAUUAAUUCACAUGAGGAUCACCCAUGUAGAAGGCACGAGCUGAG | – | – | 15.7 | 18.1 |
| GCCAUCGCAUGAGGAUAUGGUCAGCUUUGCUGACCAGAAGGCAUGUCAAUAGACAUGAGGAUCACCCAUGUAGUUAAGAUGGCA | 797 | 54 | – | – |
| GGAUAGGACAGAGGAUAUACGUGCUAGAGAUACUAGCAAAAUUCCCUCACAUGAGGAUCACCCAUGUAGAAGGCUGUCCUAUCG | – | – | 5.68 | 49.6 |
| GUGGUCAGACAUGAGGAUCACCCAUGUGGAAUAAAUAAGGAACAGGAUAUGGAAUAUAGGAUAUACCAGAAGGGUUGGUUGGUG | 72.3 | 82.4 | – | – |
| GUUAUAAUUGAAGGAUAUCUAUAUCCAACAUGAGGAUCACCCAUGUUGAGGAUCACCCAUGUAAAGGAGAAGGUUAAUUAUAAU | 84.2 | 25.2 | – | – |
| AAAAUUUAUUGAGGAUAUUCAUACACUGCAUACGGAGAAGGCAAACAAUCAUGAGGACAUGAGGAUCACCCAUGUUGUGACCAU | 18.9 | 15.8 | – | – |
| GUCGUGUGAGGAUAUGGUUCGUCGCAGUGGCGGUCGGCGACCUAGAAGGCACAUGAGGAUCACCCAUGUAUGUG | – | – | 122 | 84 |
| CCAUAAAGGUAGGAUAUCGAUUUUAAUUAAUAUCGAGAAGGGUCAACAUGAGGAUCACCCAUGUCAGCAUGUAA | – | – | 60.9 | 58.7 |

| Sequence | apparent Kd [1] [nM] | apparent Kd [2] [nM] | apparent Kd [3] [nM] | apparent Kd [4] [nM] |
| --- | --- | --- | --- | --- |
| UAGAAGUCAGGAUAUCCAGCUCGUCACUUGCGUGAUGAGUUGGAGAAGGGACAUGAGGAUCACCCAUGUAAAGU | – | – | 56.3 | 58.3 |
| GUGUUUGAUGAGGAUAUCGCUGUGGGUACACAGCGAGAAGGCAUUACAUGAGGAUCACCCAUGUAGUGUGGGUU | – | – | 24 | 105 |
| UUCAUGUGAGGAUAUGCGGCGUCAGGUGGGCCUGUCGCUGAGCAGAAGGCACAUGAGGAUCACCCAUGUGCUCC | – | – | 31.7 | 62.5 |
| UUAUUUAUACAAGGAUAUCUAUUGUUAAUUCGACUUACAUGAGGAUCACCCAUGUUUUUAUGUUUAGAGAAGGUGUAUUUUCAG | 90.4 | 51.9 | – | – |
| GGUAGGAUCGCAGGAUAUGCUAUCCUUUGGGUAGCAGAAGGGUGAUAACAUGAGGAUCACCCAUGUCCUACCGGGCGUGAGCCC | 57.8 | 1590 | – | – |
| ACAAAUCAUGUAGGAUAUCGAUUGCGUCGCGAUCGAGAAGGACAAGAGGGUCACCCUUGUACAUGAGGAUCACCCAUGUCAUGA | – | – | 193 | 120 |
| UACAUGGAACAGAAGGGCAAUUUAUUUAAUUAUUAUUUAGAACAGCUUUGCAGGAUAUGUUUAACAUGAGGAUCACCCAUGUAC | 57.6 | 17.4 | – | – |
| AAUAGGUUUCCCGGUGGUUAAUACAUGAGGAUCACCCAUGUCAAGGAUAUAGCCGUAUAACCAGGUUAGAAGGUGACUAAAUGA | – | – | 67.5 | 120 |
| GGGUACAUCGGAGGAUAUCAUCUAAAUACAUGAGGAUCACCCAUGUCGAUGGAGACAUCGGAGAUUGAGAAGGCCGAUGUACCG | 5.06 | 5.23 | – | – |
| AGCUAGUCAGGAUAUGCAUACAUGUCAAAAGACGUGAAGGGACAUGAGGAUCACCCAUGUAGAAGGGACUAGCA | – | – | 40.4 | 67.9 |
| UUGGACGUCGUAGGAUAUGUAGGAUAUUCCUACAUGAGGAUCACCCAUGUUGACAUGGAAGAAGGACAAAAGGACGAUGUCCAU | 377 | 9.05 | – | – |
| GACUGGGCAGGAUAUACAUGAGGAUCACCCAUGUGUCUGCGUCAGGCACGUGUAGACGGUAGAAGGGCCUACAC | – | – | 11.6 | 13.6 |
| UGAGUAGCGAAACAACGCACAUGAGGAUCACCCAUGUCUACACAGGAUAUGCGACGCUCCAGUUAGCAGAAGGGUGAACUCAAA | 36.4 | 89.7 | – | – |
| UUUACUUACGAAGGAUAUGGUUACAUGAGGAUCACCCAUGUAUGUAUAAUGAUCUAGUAUUUUAACCAGAAGGUCGUGAUUAUU | – | – | 39.3 | 64.6 |
| CGUUGAUGAGGAUAUCGAUGUUAGUACAUGAGGAUCACCCAUGUUAUCCAAGUGUCGGAUCGAGAAGGUAUUGGAC | – | – | 320 | 306 |
| UAAGUUGAGGAGAAGGGAGCACAUGAGGAUCACCCAUGUGGUUCUUUGUGCUCAGGAUAUCCAUGGAGCUCCGUCGCGUUCCAG | – | – | 103 | 19.1 |
| UAGGACUUCGUAGGAUAUGUAUUUGAUUUCUACAUGAGGAUCACCCAUGUUUGCAUUUUUUUUUGACAGAAGGACGUGGUCGAA | 30.3 | 17.3 | – | – |
| UUUUUGUGAGGAUAUCAGUAGUAAAAUAAAUAAAUUACUACUGAGAAGGCACAUGAGGAUCACCCAUGUUCCUU | – | – | 14 | 30.3 |
